Test results from ChEMBL document CHEMBL1138206, “Lead compounds for antimalarial chemotherapy: purine base analogs discriminate between human and P. falciparum 6-oxopurine phosphoribosyltransferases” (J Med Chem, 2006).
The source made the active and inactive calls. The rule behind the calls is not given here.

B1: Hypoxanthine-guanine phosphoribosyltransferase (Homo sapiens), P00492 (protein)
chain: MATRSPGVVISDDEPGYDLDLFCIPNHYAEDLERVFIPHGLIMDRTERLARDVMKEMGGHHIVALCVLKGGYKFFADLLDYIKALNRNSDRSIPMTVDFIRLKSYCNDQSTGDIKVIGGDDLSTLTGKNVLIVEDIIDTGKTMQTLLSLVRQYNPKMVKVASLLVKRTPRSVGYKPDFVGFEIPDKFVVGYALDYNEYFRDLNHVCVISETGKAKYKA

Columns and labels:
Plasmodium falciparum [1] = system: Plasmodium falciparum
Plasmodium falciparum [2] = experiment: Antiplasmodial activity against Plasmodium falciparum 3D7; format: functional, organism-based
In short: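 P. falciparum 3D7 kept in erythrocyte culture. Triplicate cultures exposed to a range of purine base concentrations for 48 h, without radiolabel. Giemsa-stained blood smears examined by light microscopy to determine parasitemia. IC50 taken as the inhibition of growth, from counts of viable parasites.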

Plasmodium falciparum [3] = experiment: Inhibition of [3H]hypoxanthine uptake in Plasmodium falciparum 3D7; format: functional, organism-based; conditions: 3D7, 48 h
Plasmodium falciparum [4] = system: Plasmodium falciparum; remark: listed apart in the source
[5] = Inhibition of Toxoplasma gondii 6 oxopurine phosphoribosyl transferase
[6] = Inhibition of Plasmodium falciparum HGXPRT at pH 7.4
Plasmodium falciparum [7] = experiment: Antimalarial activity against Plasmodium falciparum 3D7 at 130 uM; format: functional, organism-based
Plasmodium falciparum [8] = experiment: Inhibition of [3H]hypoxanthine uptake into Plasmodium falciparum 3D7 at 130 uM; format: functional, organism-based
Sphi609 [9] = experiment: Inhibition of Escherichia coli Sphi609 cells expressing human HGPRT; format: functional, cell-based
Sphi609 [10] = experiment: Inhibition of Escherichia coli Sphi609 cells expressing Plasmodium falciparum HGXPRT; format: functional, cell-based
Plasmodium lophurae = experiment: Inhibition of Plasmodium lophurae 6 oxopurine phosphoribosyl transferase
Plasmodium chabaudi = experiment: Inhibition of Plasmodium chabaudi 6 oxopurine phosphoribosyl transferase
Plasmodium falciparum [11] = experiment: Antimalarial activity against Plasmodium falciparum; format: functional, organism-based
In short: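 P. falciparum 3D7, a laboratory-adapted isolate, was kept in erythrocyte culture. Triplicate cultures were exposed to a range of purine base concentrations with 0.5 µCi/well [3H]hypoxanthine for 48 h, and label incorporation into nucleic acids was measured. Parallel cultures without label were run for 48 h, and parasitemia was read on Giemsa-stained smears by light microscopy. IC50 was derived for each read-out.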

Plasmodium falciparum [12] = experiment: Inhibition of [3H]hypoxanthine uptake into Plasmodium falciparum 3D7 at 120 uM; format: functional, organism-based
Plasmodium falciparum [13] = experiment: Antimalarial activity against Plasmodium falciparum 3D7 at 120 uM; format: functional, organism-based
Plasmodium falciparum [14] = experiment: Inhibition of [3H]hypoxanthine uptake into Plasmodium falciparum 3D7 at 125 uM; format: functional, organism-based
Plasmodium falciparum [15] = experiment: Antimalarial activity against Plasmodium falciparum 3D7 at 125 uM; format: functional, organism-based
[16] = substrate: Nc1nc2[nH]cnc2c(=S)[nH]1; conditions: Homo sapiens
[17] = substrate: Nc1nc(O)c2[nH]nnc2n1; conditions: Homo sapiens
[18] = substrate: Oc1ncnc2[nH]ncc12; conditions: Homo sapiens
[19] = substrate: O=c1[nH]cnc2nc[nH]c12; conditions: Homo sapiens
[20] = substrate: Sc1ncnc2nc[nH]c12; conditions: Homo sapiens
[21] = substrate: Nc1nc2[nH]cnc2c(=O)[nH]1; conditions: Homo sapiens
[22] = substrate: Nc1nc2[nH]cnc2c(=S)[nH]1; conditions: Homo sapiens; remark: listed apart in the source
[23] = substrate: Oc1ncnc2[nH]ncc12; conditions: Homo sapiens; remark: listed apart in the source
[24] = substrate: O=c1[nH]cnc2nc[nH]c12; conditions: Homo sapiens; remark: listed apart in the source
[25] = substrate: Sc1ncnc2nc[nH]c12; conditions: Homo sapiens; remark: listed apart in the source
[26] = substrate: Nc1nc2[nH]cnc2c(=O)[nH]1; conditions: Homo sapiens; remark: listed apart in the source

Molecule | Km (Plasmodium falciparum [1]) | IC50 (Plasmodium falciparum [2]) | IC50 (Plasmodium falciparum [3]) | Km (Plasmodium falciparum [4]) | other results
Nc1nc(Cl)c2nc[nH]c2n1 [6-CHLOROGUANINE] | 176 µM | 10 µM | 67 µM |  | 
O=c1[nH]cnc2nc[nH]c12 [HYPOXANTHINE] | 0.07 µM |  | 4.2 µM | 0.9 µM | 
Nc1nc2[nH]cnc2c(=O)[nH]1 [GUANINE] | 0.83 µM | 60 µM | 35.3 µM | 1.4 µM | 
Nc1nc2ncnc-2c[nH]1 [2-AMINOPURINE] |  |  |  |  | Ki [5]: 60 µM
O=c1[nH]c(=O)c2nn[nH]c2[nH]1 |  |  |  |  | Ki [6]: ≥ 100 µM
O=c1[nH]c(=O)c2nc[nH]c2[nH]1 | 189 µM |  |  | 420 µM | Activity (Plasmodium falciparum [7]): inactive; Activity (Plasmodium falciparum [8]): inactive
Sc1ncnc2nc[nH]c12 [MERCAPTOPURINE ANHYDROUS] | 0.02 µM | 2 µM | 1.3 µM | 1.6 µM | Activity (Sphi609 [9]): Active; Activity (Sphi609 [10]): Active; Activity (Plasmodium lophurae): Active; Activity (Plasmodium chabaudi): Active
Nc1nc2[nH]cnc2c(=S)[nH]1 [THIOGUANINE] | 0.75 µM | 10 µM | 21.3 µM | 1.9 µM | Activity (Sphi609 [9]): Active; Activity (Sphi609 [10]): Active; Activity (Plasmodium lophurae): Active; Activity (Plasmodium chabaudi): Active
Oc1ncnc2[nH]ncc12 [ALLOPURINOL] | 10.5 µM |  | ≥ 150 µM | 11.7 µM | Activity (Plasmodium falciparum [11]): inactive
Nc1nc(O)c2[nH]nnc2n1 [8-AZAGUANINE] | 12.6 µM | 18 µM | 6.6 µM | 26.6 µM | 
O=c1[nH]c(=S)c2nc[nH]c2[nH]1 | 82 µM |  |  |  | Activity (Plasmodium falciparum [12]): inactive; Activity (Plasmodium falciparum [13]): inactive
O=c1[nH]c(S)nc2[nH]cnc12 |  |  |  |  | Activity (Plasmodium falciparum [14]): inactive; Activity (Plasmodium falciparum [15]): inactive
O=c1[nH]cnc2[nH]nnc12 | 25.6 µM | 38 µM | 90 µM | 145 µM | 
B1 |  |  |  |  | Km [16]: 1.7 µM; Km [17]: 72 µM; Km [18]: 47.9 µM; Km [19]: 3.4 µM; Km [20]: 1.15 µM; Km [21]: 1.9 µM; Km [22]: 5.9 µM; Km [23]: 135 µM; Km [24]: 3.1 µM; Km [25]: 3 µM; Km [26]: 1.9 µM
